Rows were chosen to be rich in hits. Some 1.9% of all compounds tested hit in one or more screens of this group.
M4 ag = agonists of human muscarinic M4 receptor (CHRM4) | AID 624127 | 360,000 tested, 0.14% active | P08173 | CHO-K1 hM4/Gqi5, Fluo-8 calcium fluorescence; vehicle 0%, full acetylcholine response 100% | activation, % at 3 µM;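 active = activation above the run mean over all test wells plus 3 SD, cut at about 32% in these data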;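 note: peak over basal fluorescence ratio per well then scaled between controls; 0% = DMSO wells and 100% = acetylcholine at EC100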
CHRM5 agonist = agonists of human muscarinic M5 receptor (CHRM5). P08912. CHO-K1 hM5 cells, Fluo-8 calcium fluorescence; 0% DMSO wells, 100% maximal acetylcholine response. activation, % at 3 µM. 360,000 tested, 0.19% active;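 active = activation above the run's mean over test compounds plus 3 SD, cut at about 23% in these data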;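 note: signal is peak over basal fluorescence ratio across the kinetic read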
Target sequence (P08912 whole entry, looked up): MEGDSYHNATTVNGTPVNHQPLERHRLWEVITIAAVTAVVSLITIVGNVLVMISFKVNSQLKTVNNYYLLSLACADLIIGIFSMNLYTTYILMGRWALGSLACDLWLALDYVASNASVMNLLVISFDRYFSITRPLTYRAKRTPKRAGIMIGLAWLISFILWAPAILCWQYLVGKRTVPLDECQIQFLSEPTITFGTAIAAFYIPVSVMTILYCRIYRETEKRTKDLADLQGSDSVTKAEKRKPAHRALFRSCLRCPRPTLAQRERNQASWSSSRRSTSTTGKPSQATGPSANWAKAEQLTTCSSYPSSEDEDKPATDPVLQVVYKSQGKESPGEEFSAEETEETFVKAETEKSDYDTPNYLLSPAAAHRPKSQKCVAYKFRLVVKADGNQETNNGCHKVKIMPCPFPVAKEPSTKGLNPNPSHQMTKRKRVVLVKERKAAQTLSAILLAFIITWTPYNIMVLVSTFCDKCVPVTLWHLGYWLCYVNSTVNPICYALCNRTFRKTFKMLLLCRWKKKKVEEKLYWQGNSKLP
CHRM5 PAM = CHRM5 positive allosteric modulation. P08912. CHO-K1 hM5, Fluo-8 calcium, ACh EC20 PAM; 0% = ACh EC20, 100% = ACh EC100. activation, % at 3 µM. 360,000 tested, 0.3% active. AID 624038;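 active = activation above the run cutoff, the mean activation of all test compounds plus 3 SD, cut at about 18% in these data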
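Assay system: CHO-K1 hM5 cells / Incubation: Fluo-8 loading 80 min at 37 °C plus 30 min room temperature / Technique: Fluo-8 calcium dye fluorescence, kinetic read / Repeats: single replicate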
M5 antag = CHRM5 antagonism in calcium assay; P08912; CHO-hM5 cells, Fluo-8 calcium fluorescence, ACh EC80; inhibition, % at 3 µM; 360,000 tested, 0.59% active;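 active = inhibition above a per-plate cutoff, the mean of that plate's test compounds plus 3 SD, cut at about 27% in these data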;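 note: 0% = acetylcholine EC80 with DMSO and 100% = DMSO without agonist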
CHRM4 PAM = CHRM4 positive allosteric modulation | P08173 | CHO-K1 hM4/Gqi5, Fluo-8 calcium fluorescence, ACh EC20; 0% = ACh EC20, 100% = maximal ACh | activation, % at 3 µM | 360,000 tested, 0.4% active | AID 624126;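 active = activation above its plate's cutoff, the mean activation of sample wells plus 3 SD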
M4 antag = antagonists of human muscarinic M4 receptor (CHRM4). CHO-hM4 cells, ACh EC80, Fluo-8 calcium fluorescence. inhibition, % at 3 µM. 360,000 tested, 0.73% active;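 active = inhibition above its plate's cutoff, the mean inhibition of sample wells plus 3 SD, cut at about 27% in these data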;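 note: 0% = acetylcholine EC80 with DMSO and 100% = DMSO without agonist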
* = called active by the depositor.

SMILES	M4 ag	CHRM5 agonist	CHRM5 PAM	M5 antag	CHRM4 PAM	M4 antag
CC(CN1CCCCC1)NC(=O)c1scnc1-c1ccccc1 (stereo not given)	0	-2	-4	6	-3	4
Cc1ccc(C(NC(=O)C2CCN(CCOc3ccccc3)CC2)c2ccccn2)cc1 (stereo not given)	4	-3	-19	9	-4	-24
Oc1ccccc1/C=N/Nc1nc2ccccc2o1	2	-4	-4	-5	-5	-17
CCc1nc2ccc(C(=O)Nc3ccc(NC(C)=O)cc3)cn2c1N(CCC(C)C)CCN(C)C	0	0	4	-5	-2	2
CCNC(=O)C1(C)CCCN(C(=O)c2sc(-c3ccccc3)nc2C)C1 (stereo not given)	2	2	-3	14	1	-2
COc1c(C)cc(C(O)c2ncc(-c3ccccc3)[nH]2)cc1C (stereo not given)	3	4	-3	6	11	-19
O=C1N/C(=N/c2ccccn2)SC1Cc1ccccc1 (stereo not given)	0	3	-1	1	7	-2
COc1ccc(C)cc1S(=O)(=O)N(CC(=O)O)c1ccc(C)cc1	0	3	12	-13	32*	6
O=S1(=O)N[C@@H](Cc2ccccc2)COc2cccc(N3CCSCC3)c21	12	2	-1	3	0	-10
O=C(CO/N=C1\CCCc2nonc21)Nc1ccccc1Cl	2	-1	0	2	16	27*
O=C(O)c1cc(-c2cccs2)[nH]n1	2	-2	3	-4	28*	-4
C=CCC[C@@H](Cc1ccc(F)cc1)C(=O)OC[C@H]1CCCN1C(=O)[C@@H](CC=C)CC(=O)N[C@H](CO)Cc1ccccc1	19	3	-19	6	-11	31*
COc1ccc(-c2nn(-c3ccccc3)cc2C(=O)O)cc1	1	3	0	0	4	-3
O=C(/C=C/c1ccc2c(c1)OCCO2)c1ccccc1	0	2	24*	-13	4	-4
O=c1/c(=C\c2ccc(O)cc2)sc2nc(-c3ccccc3)c(-c3ccccc3)n12	0	-1	3	4	-1	-7
OC[C@@H]1CN(Cc2ccccc2)C[C@H](n2cnc3c(NCc4ccco4)ncnc32)O1	3	2	0	-1	-1	-3
O=S(=O)(c1ccc(Cl)cc1)N1CCN(C2CCN(Cc3ccccc3)CC2)CC1	2	-13	-44	-6	-15	15
CCOC(=O)C1CCN(c2nc3ccccc3nc2C(C#N)C(=O)OC(C)C)CC1 (stereo not given)	0	-4	-3	1	0	3
CC(=O)Nc1ccc(-n2nnnc2SCC(=O)Nc2cccc(NC(=O)c3ccco3)c2)cc1	2	-1	3	-6	4	26*
Fc1ccc(-c2[nH]ncc2CN2CCN(c3ccc(F)cc3)CC2)cc1	9	31*	2	5	-4	2
O=C(N/N=C/c1cn(-c2cccs2)nc1-c1ccccc1)c1ccccc1Br	4	2	-6	-6	-5	10
COc1ccccc1-c1sc2cc3c(cc2c1-c1ccc(OCCN2CCCCC2)cc1)OCO3	7	-5	-12	7	0	35*
CCN(CC)S(=O)(=O)c1ccc(OCCNS(C)(=O)=O)cc1	2	-1	-15	29*	-7	-3
CN(Cc1cccnc1)C(=O)c1cc(COc2ccc3c(c2)CCCC3)on1	15	-1	-18	33*	-12	0
CCOC(=O)N1CCN(C(=O)c2ccc3c(=O)n(CCC4=CCCCC4)c(=O)[nH]c3c2)CC1	2	-4	-8	6	-24	39*
SMILES	M4 ag	CHRM5 agonist	CHRM5 PAM	M5 antag	CHRM4 PAM	M4 antag
CC(C)c1ccc(NC(=O)C2CC(=O)N(C3CCCC3)C2)cc1 (stereo not given)	4	-3	-3	6	18*	-19
O=C(c1[nH]c(C(F)(F)F)nc1-c1ccccc1)N1CCN(c2c(Cl)cncc2Cl)CC1	46*	36*	-6	14	-7	3
Cc1ccc2nc(CCc3nc4ccc(C)cc4[nH]3)[nH]c2c1	1	3	5	-1	14*	-1
CCCCNC(=O)c1nc(C2CCN(S(=O)(=O)c3c(OC)cccc3OC)CC2)oc1-c1ccccc1	5	0	-1	-2	-9	4
CC1(OC(=O)C2CCCC2)C(=O)C=C2C=C(c3ccsc3)N(CCCCO)C=C2C1=O (stereo not given)	1	-1	3	7	-3	-3
O=[N+]([O-])c1ccc(Sc2cccc[n+]2[O-])c2nonc12	6	17	-14	41*	-42	64*
NC(c1csc(NC(=O)Nc2ccc(OC(F)(F)F)cc2)n1)C1CCCCC1 (stereo not given)	13	3	2	4	2	1
O=C(Nc1cccc(NC(=O)c2ccc(-c3ccc(Br)cc3)o2)c1)c1ccco1	12	-1	-19	31*	-22	32*
O=C(NC(=S)Nc1ccccc1N1CCCCC1)c1ccccc1	3	8	19*	-9	18*	6
CNCCC=C1c2ccccc2C=Cc2ccccc21	4	1	-18	99*	-18	90*
Cc1nccn1CCc1n[nH]c(=S)n1Cc1ccccc1	0	-11	-15	33*	-10	22
Cc1ccc(NC(=O)C2(C)CCN2C(=O)Cc2ccc(C(C)C)cc2)cc1 (stereo not given)	2	-1	3	-11	-8	-9
CN1CCc2nc3ccc(Cl)cc3c(-c3ccccc3Cl)c2C1	0	-8	-18	66*	-17	70*
COc1cc(CNCCc2c[nH]c3ccccc23)ccc1OCc1ccc(F)cc1	47*	7	-4	12	-2	47*
COc1ccc(CN2C(=O)C(CC(=O)NCCCN(C)C)CC(C(=O)N(C)C)=C2C)cc1 (stereo not given)	2	0	6	-6	-3	-8
